Key:
Rattus norvegicus [1] = organism: Rattus norvegicus; assay: Tested for inhibition of myo-[3H]inositol uptake in F111 rat fibroblast cells at 5 mM; assay type: functional
In short: (§1)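 F111 rat fibroblasts grown overnight on coverslips in inositol-free DMEM with 10% dialyzed calf serum and 10 μM myo-inositol, washed, then incubated 120 min at 37 °C, 5% CO₂ in Krebs-Ringer (HEPES pH 7.4) with 10 μM myo-[³H]inositol and 5 mM analogue. Washed, lysed in 1% SDS; radioactivity counted and normalised to BCA protein.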

[2] = biological target: T1, CDP-diacylglycerol--inositol 3-phosphatidyltransferase (Mus musculus) (UniProt Q8VDP6); assay: Tested as substrate of phosphatidylinositol synthase in mouse brain by measuring percent CMP formation compared with myo-inositol tested at 5 mM; assay type: functional, tissue-based
T1 sequence (whole entry): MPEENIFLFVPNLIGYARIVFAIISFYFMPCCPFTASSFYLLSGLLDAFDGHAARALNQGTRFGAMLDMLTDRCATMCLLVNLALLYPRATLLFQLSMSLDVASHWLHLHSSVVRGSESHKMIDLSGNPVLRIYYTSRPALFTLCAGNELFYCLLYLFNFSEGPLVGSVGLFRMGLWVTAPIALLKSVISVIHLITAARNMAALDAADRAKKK
In short: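 Mouse brain microsomes (12-day-old mice; 900g then 12000g pellet) as PtdIns synthase source. 37 °C, 50 mM Tris-HCl pH 8.3, 48 mM MgCl₂, 0.5 mM CDP-dipalmitin, 0.25% Triton X-100, 5 mM analogue or myo-inositol, 0.5 mg microsomal protein. Stopped in linear phase with CHCl₃-MeOH; aqueous CMP read at 280 nm. Expressed as % of myo-inositol; averages of two or more determinations.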

[3] = biological target: T1, CDP-diacylglycerol--inositol 3-phosphatidyltransferase (Mus musculus); assay: Tested for inhibition of phosphatidylinositol synthase from mouse brain at 5 mM
In short: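 Mouse brain microsomal PtdIns synthase; incorporation of 0.5 mM myo-[2-³H]inositol into CHCl₃-soluble lipid at 37 °C with Tris-HCl pH 8.3, 48 mM MgCl₂, 0.5 mM CDP-dipalmitin, 0.25% Triton X-100, 5 mM analogue, 0.05 mg microsomal protein. Stopped at 20 min with HCl/MeOH and CHCl₃; organic phase scintillation counted. Averages of two or more determinations.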

Rattus norvegicus [4] = organism: Rattus norvegicus; assay: Tested for inhibition of myo-inositol uptake in F111 rat fibroblast cells at 5 mM; assay type: functional; in short: as §1
[5] = Michaelis-Menten constant was determined

Structure (SMILES)	inhibition at 5000 µM (Rattus norvegicus [1])	Formation [2]	inhibition [3]	inhibition at 5000 µM (Rattus norvegicus [4])	Km [5]
O[C@@H]1[C@@H](O)[C@H](O)[C@@H](F)[C@@H](O)[C@H]1O	97%	7%	37%		
O[C@@H]1[C@H](F)[C@@H](O)[C@@H](O)[C@H](O)[C@@H]1O		28%	22%		
CO[C@@H]1[C@H](O)[C@@H](O)[C@@H](O)[C@H](O)[C@@H]1N=[N+]=[N-]		0%	10%		
O[C@@H]1[C@@H](O)[C@H](O)[C@@H](Cl)[C@@H](O)[C@H]1O		1%	30%		
O[C@H]1[C@@H](O)[C@H](O)C[C@H](O)[C@@H]1O		6%	9%	80%	
CO[C@H]1C[C@@H](O)[C@H](O)[C@H](O)[C@H]1O		0%	28%		
O[C@H]1[C@H](O)[C@@H](O)[C@H](O)[C@@H](O)[C@H]1O		100%			1500 µM
[N-]=[N+]=N[C@@H]1[C@H](O)[C@H](O)[C@@H](O)[C@@H](O)[C@@H]1O		1%	17%		
O[C@@H]1[C@@H](O)[C@@H](O)[C@@H](S)[C@@H](O)[C@@H]1O		1.5%	40%		
O=C1[C@@H](O)[C@H](O)[C@@H](O)[C@H](O)[C@@H]1O		7%	47%		
N[C@H]1[C@@H](O)[C@H](O)[C@H](O)[C@@H](O)[C@H]1O	87%	9%	19%		

Source: ChEMBL document CHEMBL1126945, “Synthesis and evaluation of 3-modified 1D-myo-inositols as inhibitors and substrates of phosphatidylinositol synthase and inhibitors of myo-inositol uptake by cells” (1993)
